Converted amounts (≈) assume the structure as drawn.
What was measured:
[1] = system: Mycolicibacterium smegmatis; assay: Antimicrobial activity against Mycobacterium smegmatis str. MC2 155 ATCC 700084 assessed as inhibition of planktonic bacteria growth incubated for 48 hrs by broth microdilution method; format: organism-based
How it was run: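 48 h preculture in 7H9 (ADC, 0.5% Tween 80) used to inoculate fresh 7H9 at 5 × 10^5 CFU mL-1 (OD600 0.006). Compounds added from 100 mM DMSO-d6 stocks and twofold serially diluted. Incubated stationary at 37 °C for 48 h, then 6 h more with alamarBlue. MIC = lowest concentration without visible growth. Duplicate, at least two separate runs.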

[2] = system: Mycolicibacterium smegmatis; assay: Antibiofilm activity against Mycobacterium smegmatis str. MC2 155 ATCC 700084 assessed as inhibition of biofilm formation incubated for 48 hrs by crystal violet reporter assay; format: functional, organism-based; details: for IC50: Mycolicibacterium smegmatis, MC2 155 ATCC 700084, 48 h
How it was run: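 48 h culture subcultured to 0.01 in M9 minimal salts medium containing compound. Incubated in PVC plates, stationary, 37 °C, 48 hr. Wells washed with water, stained 30 min with 0.1% crystal violet, and eluted with 95% ethanol for 10 min. OD540 read; % inhibition taken versus untreated wells. Duplicate wells, at least two separate runs.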

[3] = system: Mycolicibacterium smegmatis; assay: Potentiation of ampicillin-induced antimicrobial activity against Mycobacterium smegmatis str. MC2 155 ATCC 700084 assessed as fold reduction in ampicillin MIC at 20 uM incubated for 48 hrs by broth microdilution method; format: functional
[4] = system: Mycolicibacterium smegmatis; assay: Potentiation of cefotaxime-induced antimicrobial activity against Mycobacterium smegmatis str. MC2 155 ATCC 700084 assessed as fold reduction in cefotaxime MIC at 20 uM incubated for 48 hrs by broth microdilution method; format: functional

With CCCCCc1ccc(C(=O)Nc2ccc3[nH]c(N)nc3c2)cc1 the MIC [1] was 150 µM (≈ 48.4 µg/mL) and the IC50 [2] was 13.6 µM.
CCCCCc1ccc(C(=O)Nc2ccc3c(c2)nc(N)n3CCCCc2ccccc2)cc1 was tested, and the MIC [1] was 100 µM (≈ 45.5 µg/mL) and the IC50 [2] was 4.3 µM.
Compound CCCCCc1ccc(C(=O)Nc2ccc3c(c2)nc(N)n3CCc2cccc(OC)c2)cc1 has an MIC [1] of 200 µM (≈ 91.3 µg/mL) and an IC50 [2] of 12.5 µM.
Compound CCCCCc1ccc(C(=O)Nc2ccc3c(c2)nc(N)n3Cc2ccccc2)cc1 has an MIC [1] of 100 µM (≈ 41.3 µg/mL) and an IC50 [2] of 12.2 µM.
In the case of CCCCCCn1c(N)nc2cc(NC(=O)c3ccc(CCCCC)cc3)ccc21, the MIC [1] is reported as > 200 µM and the IC50 [2] is reported as 25.6 µM.
For CCCCCc1ccc(C(=O)Nc2ccc3c(c2)nc(N)n3CCc2ccccc2)cc1, the MIC [1] was 100 µM (≈ 42.7 µg/mL) and the IC50 [2] was 5.4 µM.
CCCCCc1ccc(C(=O)Nc2ccc3c(c2)nc(N)n3CCc2ccc(OC)cc2)cc1 showed an MIC [1] of 120 µM (≈ 54.8 µg/mL) and an IC50 [2] of 8.8 µM.
For CCCCCc1ccc(C(=O)Nc2ccc3c(c2)nc(N)n3CCCC)cc1, the MIC [1] was > 200 µM and the IC50 [2] was 22.4 µM.
With CCCCCc1ccc(C(=O)Nc2ccc3c(c2)nc(N)n3Cc2ccc(OC)cc2)cc1 the MIC [1] was > 200 µM and the IC50 [2] was 12.5 µM.
CCCCCc1ccc(C(=O)Nc2ccc3c(c2)nc(N)n3CCCc2ccccc2)cc1 showed an MIC [1] of 60 µM (≈ 26.4 µg/mL), an MBIC50 [2] of 8 µM and an IC50 [2] of 3.5 µM. For the same compound, the “fold change (FC)” value [3] was 16 and the “fold change (FC)” value [4] was 128.
For CCCCCc1ccc(C(=O)Nc2ccc3c(c2)nc(N)n3CCc2ccccc2OC)cc1, the MIC [1] was 120 µM (≈ 54.8 µg/mL) and the IC50 [2] was 11.3 µM.
In the case of Nc1nc2cc(NC(=O)Nc3ccc(Cl)c(Cl)c3)ccc2n1CCCc1ccccc1, the MIC [1] is reported as 100 µM (≈ 45.4 µg/mL), the IC50 [2] is reported as 2.6 µM and the “fold change (FC)” value [3] is reported as 2. For the same compound, the “fold change (FC)” value [4] was 2.
Work on Nc1nc2cc(C(=O)Nc3ccc(Cl)c(Cl)c3)ccc2n1CCCc1ccccc1 yielded an MIC [1] of 200 µM (≈ 87.9 µg/mL) and an IC50 [2] of 8.6 µM.
Nc1nc2cc(NC(=O)c3cc(Cl)cc(Cl)c3)ccc2n1CCCc1ccccc1 showed an MIC [1] of 200 µM (≈ 87.9 µg/mL) and an IC50 [2] of 9.4 µM.
Compound Nc1nc2cc(NC(=O)c3ccc(Cl)c(Cl)c3)ccc2n1CCCc1ccccc1 has an MIC [1] of 200 µM (≈ 87.9 µg/mL) and an IC50 [2] of 8.8 µM.
CCCCCCCCCn1c(N)nc2cc(NC(=O)c3ccc(CCCCC)cc3)ccc21 showed an MIC [1] of 200 µM (≈ 89.7 µg/mL) and an IC50 [2] of 23.2 µM.
CCCCCc1ccc(C(=O)Nc2ccc3c(c2)nc(N)n3CCCc2ccccc2Br)cc1 was tested, and the MIC [1] was 120 µM (≈ 62.3 µg/mL) and the IC50 [2] was 10.5 µM.
With CCCCCc1ccc(C(=O)Nc2ccc3c(c2)nc(N)n3CCCc2ccc(OC)cc2)cc1 the MIC [1] was 100 µM (≈ 47.1 µg/mL), the IC50 [2] was 4.3 µM and the “fold change (FC)” value [3] was 4. For the same compound, the “fold change (FC)” value [4] was 16.
With CCCCCc1ccc(C(=O)Nc2ccc3c(c2)nc(N)n3CCCc2ccc(Cl)cc2)cc1 the MIC [1] was 120 µM (≈ 57 µg/mL), the IC50 [2] was 6.4 µM and the “fold change (FC)” value [3] was 4. The “fold change (FC)” value [4] was 8.
CCCCCc1ccc(C(=O)Nc2ccc3c(c2)nc(N)n3CCCc2cccc(Br)c2)cc1 was tested, and the MIC [1] was 100 µM (≈ 51.9 µg/mL) and the IC50 [2] was 9.2 µM.
CCCCCc1ccc(C(=O)Nc2ccc3c(c2)nc(N)n3CCCc2ccc(Br)cc2)cc1 was tested, and the MIC [1] was 100 µM (≈ 51.9 µg/mL), the IC50 [2] was 6.2 µM and the “fold change (FC)” value [3] was 4. The “fold change (FC)” value [4] was 16.
For CCCCCc1ccc(C(=O)Nc2ccc3c(c2)nc(N)n3CCCc2ccc(F)cc2)cc1, the MIC [1] was 120 µM (≈ 55 µg/mL), the IC50 [2] was 3.6 µM and the “fold change (FC)” value [3] was 4. The “fold change (FC)” value [4] was 64.

Reference: ChEMBL document CHEMBL4368897, “Using 2-aminobenzimidazole derivatives to inhibit Mycobacterium smegmatis biofilm formation” (Medchemcomm, 2019)
